The record followed here is ChEMBL document CHEMBL4837217, “Design, synthesis, in vitro and in vivo biological evaluation of pyranone-piperazine analogs as potent antileishmanial agents” (Eur J Med Chem, 2021).

Structures are written as SMILES. pIC50: −log10 of the molar value. The source made the active and inactive calls. The calls are words filed in the database; no cut-off is given here. Bounds are passed on as bounds.

Data set [1] concerns Leishmania donovani. The data set can be described thus: Antileishmanial activity against amastigote stage of Leishmania donovani MHOM/IN/80/Dd8 harboring luciferase gene infected in mouse J774 cells assessed as parasite killing at 50 to 100 uM incubated for 72 hrs by Steady-Glo reagent based luciferase assay. It is filed as functional. Conditions: dose 50-100 µM. A digest of the protocol:
(§1)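 J774 murine macrophages, 4 × 10⁴ cells/well in RPMI with 10% FBS for 24 h, are infected for 24 h at 37 °C, 5% CO₂ with stationary-phase luciferase-transfected L. donovani Dd8 promastigotes at a 1:8 macrophage:parasite ratio. Compounds are dissolved in DMSO. Luminescence is read after Steady-Glo is added in PBS. IC₅₀ is taken from a four-parameter Hill nonlinear regression. Miltefosine is the reference.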

Data set [2] deals with Splenocyte. Put plainly: Immunomodulatory activity in BALB/c mouse infected with Leishmania donovani amastigotes assessed as increase in IL-12 level in splenocytes supernatants at 50 mg/kg, ip for 5 days. Conditions: time 5.0 day. It is filed as functional, organism-based.
Data set [3] concerns Leishmania donovani. The data set can be described thus: Antileishmanial activity against amastigote stage of Leishmania donovani MHOM/IN/80/Dd8 harboring luciferase gene infected in mouse J774 cells assessed as parasite growth inhibition incubated for 72 hrs by Steady-Glo reagent based luciferase assay. It is filed as functional, organism-based. Conditions: MHOM/IN/80/Dd8, J774, 72 h. In outline:
as §1

For data set [4], the system named is Leishmania donovani. The data set can be described thus: Antileishmanial activity against Leishmania donovani MHOM/IN/80/Dd8 infected in BALB/c mouse assessed as reduction in intracellular amastigote burden in spleen at 50 mg/kg, ip for 5 days and measured at 1 week post-treatment by Giemsa staining based assay relative to control. It counts as functional. Conditions: MHOM/IN/80/Dd8, ip, 288 h, time 12 day. In outline: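 Female BALB/c mice (20–25 g), 5/group, infected iv with 2 × 10^7 stationary-phase L. donovani promastigotes. Infection confirmed at 2 wk, then 50 mg/kg ip daily for 5 consecutive days. Vehicle was 5% DMSO. Sacrificed day 7 post-treatment. Giemsa-stained liver/spleen impression smears counted as amastigotes/1000 nucleated cells, expressed as LDU (amastigotes per nucleated cell × organ weight in mg), compared with untreated infected controls.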

The subject of data set [5] is Leishmania donovani. The data set can be described thus: Induction of apoptosis in Leishmania donovani MHOM/IN/80/Dd8 promastigotes assessed as late apoptotic cells at 50 uM measured after 24 hrs by Alexa fluor488-AnnexinV/PI staining based FACSCalibur flow cytometry analysis (reference value: 0.7%). It counts as functional.
Data set [6] deals with Splenocyte. Put plainly: Immunomodulatory activity in BALB/c mouse infected with Leishmania donovani amastigotes assessed as increase in IFN-gamma level in splenocytes supernatants at 50 mg/kg, ip for 5 days. Conditions: time 5.0 day. It is filed as functional, organism-based.
Data set [7] relates to Leishmania donovani. The data set can be described thus: Antileishmanial activity against amastigote stage of Leishmania donovani MHOM/IN/80/Dd8 harboring luciferase gene infected in mouse J774 cells assessed as parasite growth inhibition by Giemsa staining based analysis. It is filed as functional, organism-based. Conditions: time 12-72 hrs, TDE = time-dependent effect. A digest of the protocol:
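J774 macrophages are infected for 24 h with stationary-phase luciferase-transfected Dd8 promastigotes at a 1:8 ratio in chamber slides. After compound treatment, cells are fixed and Giemsa-stained, and intracellular amastigotes are counted by microscopy.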

Data set [8] relates to Splenocyte. The data set can be described thus: Immunomodulatory activity in BALB/c mouse infected with Leishmania donovani amastigotes assessed as decrease in TGF-beta level in splenocytes supernatants at 50 mg/kg, ip for 5 days. It counts as functional, organism-based. Conditions: time 5.0 day.
Data set [9] has as its system Leishmania donovani. Put plainly: Induction of mitochondrial membrane potential dysfunction in Leishmania donovani MHOM/IN/80/Dd8 promastigotes assessed as cells with mitochondrial depolarization at 50 uM incubated for 48 hrs by JC1 staining based flow cytometry (reference value: 3.63%). It is filed as functional. A digest of the protocol:
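Promastigotes (1 × 10^6 cells/mL) exposed to 50 µM for 24–72 h, or to IC50 for 72 h. CCCP (50 µM final) served as depolarization positive control. Cells washed, stained with JC-1 (2 µM final) 30 min at 37 °C, 5% CO2. Red-to-green fluorescence shift measured by flow cytometry.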

For data set [10], the system named is Leishmania donovani. The data set can be described thus: Antileishmanial activity against log phase of Leishmania donovani MHOM/IN/80/Dd8 promastigotes assessed as reduction in cell viability by MTT assay. Conditions: time 12-72 hrs, TDE = time-dependent effect. It counts as functional, organism-based.
A short description of data set [11]: Cytotoxicity against mouse J774 cells assessed as reduction in cell viability incubated for 72 hrs by MTT assay. It counts as cell-based. In outline:
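J774 macrophages seeded at 1 × 10^5 cells/well overnight, then exposed to graded concentrations (7.81–500 µM) for 72 h at 37 °C, 5% CO2. MTT (5 mg/mL) added for 2 h, formazan solubilized in DMSO and read at 570 nm. CC50 taken as 50% viability loss relative to untreated cells.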

On to `N#Cc1c(N2CCN(c3ccccc3O)CC2)cc(-c2ccccc2)oc1=O`, for which the Activity is more than 89% in the data set with Leishmania donovani [1]; 1.2% with Leishmania donovani [5]; “Tde” with Leishmania donovani [7]; 54.1% in the data set with Leishmania donovani [9]; “Tde” in the data set on Leishmania donovani [10]. The result in the data set on Splenocyte [2], with Splenocyte [6] and in the data set on Splenocyte [8] was inactive. For the same compound, in the data set on Leishmania donovani [3], the pIC50 was 4.96. The inhibition in vivo at 50 mg/kg with Leishmania donovani [4] is 56.9%. For the same compound, the cytotoxic concentration (CC50) at 72 h in data set [11] is 351 µM.
